# Columns and labels:
# [1] = Metabolic stability in serum (unknown origin); type: ADME
# [2] = Oral absorption in beagle dog at 5 mg/kg, po by LC/MS/MS analysis; type: ADME, organism-based, Canis lupus familiaris; parameters: dose 5 mg/kg, route oral; conditions: in vivo
# Outline: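 Naive male beagle dogs were dosed once, orally at 5 mg/kg in EtOH/PEG 400/50 mM citrate buffer pH 4 (5/40/55), or intravenously at 0.5 mg/kg for reference. Plasma was sampled over 24 h and processed by acetonitrile precipitation. Bioavailability %F = AUC_po × Dose_iv / (AUC_iv × Dose_po).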
# [3] = AUC (0 to infinity) in jagular vein cannulated beagle dog at 0.5 mg/kg, iv by LC/MS/MS analysis; type: ADME, organism-based, Canis lupus familiaris; parameters: time infinity, dose 0.5 mg/kg, route intravenous; conditions: plasma
# Outline: (§1)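 Naive male beagle dogs got a single intravenous infusion of 0.5 mg/kg in EtOH/PEG 400/water 5/20/75, adjusted to pH 4 with HCl. EDTA-K3 blood was collected over 24 h and plasma isolated. Plasma was precipitated with acetonitrile to a final 60%, filtered, dried, reconstituted in 20% acetonitrile and analysed.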
# [4] = AUC (0 to infinity) in portal vein cannulated beagle dog at 0.5 mg/kg, iv by LC/MS/MS analysis; type: ADME, organism-based, Canis lupus familiaris; parameters: time infinity, dose 0.5 mg/kg, route intravenous; conditions: plasma; outline: as §1
# [5] = Oral bioavailability in golden syrian hamster at 5 mg/kg; type: ADME, organism-based, Mesocricetus auratus; conditions: in vivo
# Syrian golden hamster [6] = experiment: Cmax in golden syrian hamster assessed as liver triphosphate level at 5 mg/kg, po by LC/MS/MS analysis; type: ADME, organism-based, Mesocricetus auratus; parameters: dose 5 mg/kg, route oral; conditions: in vivo
# Outline: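 Groups of 12 Golden Syrian hamsters were dosed orally at 5 mg-equiv/kg. Vehicle was EtOH/PEG400/water buffered with 50 mM pH 4 citrate at 2.5 mg-equiv/mL. Liver was homogenized in four volumes of ice-cold 0.1% KOH/67 mM EDTA in 70% MeOH containing 0.25 μM Cl-ATP, then centrifuged, dried and reconstituted in 1 mM ammonium phosphate pH 7.0. Triphosphate was measured by LC/MS/MS, with endogenous ATP checked for sample stability.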
# Syrian golden hamster [7] = experiment: Cmax in golden syrian hamster assessed as liver triphosphate level at 1 mg/kg, iv by LC/MS/MS analysis; type: ADME, organism-based, Mesocricetus auratus; parameters: dose 1 mg/kg, route intravenous; conditions: in vivo
# Outline: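 Golden Syrian hamsters in groups of 12, dosed iv at 1 mg-equiv/kg in EtOH/PEG400/water adjusted to pH 4 with HCl (0.5 mg-equiv/mL). Liver homogenised in ice-cold 70% MeOH with 0.1% KOH, 67 mM EDTA and 0.25 μM Cl-ATP internal standard, then centrifuged, dried and reconstituted. Triphosphate measured by LC/MS/MS; endogenous ATP checked for sample stability.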
# [8] = Metabolic stability in human liver S9 fraction assessed as extraction at 2 uM after 90 mins by LC/MS/MS analysis; type: ADME, subcellular; conditions: read-out: Stability
# Outline: (§2)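 Compound at 2 μM was incubated with human intestinal or hepatic S9 fraction plus NADPH and UDPGA for 90 min at 37 °C. Time-point samples were quenched in aqueous acetonitrile/methanol with internal standard and analysed by LC/MS/MS. Half-life came from an exponential first-order fit, and hepatic extraction was predicted from half-life using the well-stirred model.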
# [9] = Half life in human intestinal S9 fraction at 2 uM by LC/MS/MS analysis; type: ADME, Intestine; outline: as §2
# [10] = Permeability across basolateral to apical side in human Caco2 cells at 10 uM after 1 to 2 hrs by LC/MS/MS analysis; type: ADME, cell-based; conditions: Caco-2, read-out: permeability
# Outline: (§3)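 Caco-2 monolayers were grown at least 21 days, and membrane integrity was checked by TEER after buffer equilibration. Test compound was dosed at 10 μM on the apical or basolateral side, in duplicate wells. Receiver samples at 1 and 2 h were precipitated with acetonitrile plus internal standard and run by LC/MS/MS.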
# [11] = Permeability across apical to basolateral side in human Caco2 cells at 10 uM after 1 to 2 hrs by LC/MS/MS analysis; type: ADME, cell-based; conditions: Caco-2, read-out: permeability; outline: as §3
# [12] = Aqueous solubility of the compound in phosphate buffer at pH 7 by reverse-phase UPLC-UV method; type: physicochemical
# Outline: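 Excess solid was suspended in pH 7 phosphate buffer at ambient temperature, sonicated, then stirred for at least 2 h. After centrifugation, the supernatant was quantified by reverse-phase UPLC-UV.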
# [13] = Lipophilicity, log D of the compound by HPLC/UV method; type: physicochemical
# Outline: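 A 10 mM DMSO stock was diluted 1:100 into 1:1 acetonitrile/water, shaken 30 min, and analysed by HPLC/UV on a C18 column with 20 mM ammonium acetate/acetonitrile mobile phase.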
# Huh-7 = experiment: Prodrug coversion in human HuH7 cells assessed as triphosphate formation at 10 uM after 24 hrs by liquid chromatography coupled with mass spectrometry; type: ADME, cell-based; conditions: huh-7, 24 h
# Outline: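 Huh-7 cells carrying the GT1b replicon, grown to confluency in 12-well plates (0.88 × 10⁶ cells/well). Exposed 24 h to 10 μM compound, then washed with ice-cold saline and extracted overnight in frozen 70% methanol. Dried extract resuspended in 1 mM ammonium phosphate pH 8.5. Triphosphate quantified by LC/triple-quadrupole MS.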
# [14] = Cytotoxicity against human HuH7 cells after 3 days by fluorescence assay; type: cell-based; conditions: Huh-7 cells
# Outline: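 Huh-7 HCV replicon cells were seeded at 2000 cells/well in medium without Geneticin. Compounds were added as ten-point 1:3 DMSO dilutions in quadruplicate (final DMSO 0.44%), with […] as the 100% cytotoxicity control. After 3 days at 37 °C, cells were washed and given 400 nM calcein AM for 30 min at RT, and fluorescence read at ex 490/em 520 nm. Signal was normalized to DMSO and puromycin wells, and CC50 taken from a four-parameter Hill fit.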
# Hepatitis C virus [15] = experiment: Antiviral activity against HCV genotype 1b infected in human HuH7 cells assessed as inhibition of viral replication after 3 days by luminescence assay; type: functional, organism-based, Hepacivirus hominis; conditions: Huh-7, 72 h
# Outline: (§4)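 Multiplex replicon assay carrying a renilla luciferase reporter, with stable GT1b, 1a and 2a replicons and chimeric 2b, 3a, 4a, 5a and 6a replicons. 2000 replicon cells/well in medium without Geneticin. Ten-step 1:3 serial dilutions, four replicates, 0.44% DMSO final. Incubated 3 days at 37 °C, 5% CO₂. Luminescence normalised to DMSO wells and to protease-inhibitor (ITMN-191) wells. EC50 from a four-parameter Hill fit.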
# Hepatitis C virus [16] = experiment: Antiviral activity against HCV genotype 2a; type: functional, organism-based, Hepacivirus hominis; conditions: pooled result: one value given for 8 cell lines, strains, targets or settings; outline: as §4
# Hepatitis C virus [17] = experiment: Antiviral activity against HCV genotype 1 infected in human patient assessed as viral load reduction at 900 mg, bid relative to placebo; type: functional, Hepacivirus hominis
# Hepatitis C virus [18] = experiment: Antiviral activity against HCV genotype 1 infected in human patient assessed as viral load reduction at 450 mg administered as solution bid relative to baseline control; type: functional, Hepacivirus hominis
# Outline: (§5)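 Randomized, double-blind, placebo-controlled, multiple-dose, dose-escalation trial in treatment-naive patients chronically infected with HCV genotype 1. Cohorts had eight active and two placebo subjects. Doses ran from 50 mg once daily to 900 mg BID, fed or fasted, for 5 days. Read-out was median viral load change (log10 IU/mL) from baseline.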
# Hepatitis C virus [19] = experiment: Antiviral activity against HCV genotype 1 infected in human patient assessed as viral load reduction at 900 mg administered as tablet formulation bid for 5 days relative to baseline control; type: functional, Hepacivirus hominis; outline: as §5
# Homo sapiens = experiment: Toxicity in human patient infected with HCV genotype 1 administered twice a day for 5 days; type: organism-based; conditions: in vivo, 120 h
# Outline: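 Randomized, double-blind, placebo-controlled multiple-dose escalation in treatment-naive patients chronically infected with HCV genotype 1. Nine cohorts (8 active, 2 placebo each) received 50 mg once daily up to 900 mg BID, fed or fasted, for 5 days. Safety, tolerability and viral load were assessed.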
# Hepatitis C virus [20] = experiment: Selectivity ratio of EC50 for HCV harboring NS5B RNA dependent RNA polymerase S282T mutant to EC50 for wild-type HCV; type: functional, Hepacivirus hominis
# [21] = Toxicity in dog after 7 days; type: organism-based, Canis lupus familiaris; conditions: in vivo
# Outline: (§6)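 Nonclinical 7-day toxicology study with daily dosing up to 300 mg/(kg day) in rats and up to 75 mg/(kg day) in dogs; NOAEL set from test-article related findings.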
# [22] = Toxicity in rat after 7 days; type: organism-based; conditions: in vivo; outline: as §6
# [23] = Efflux ratio of apparent permeability across human Caco2 cells at 100 uM; type: ADME, cell-based; conditions: Caco-2
# Outline: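 Caco-2 monolayers grown to confluence for at least 21 days; membrane integrity checked by TEER after equilibration in transport buffer. Compound added to apical or basolateral side (duplicate wells) to give forward and reverse permeability. Receiver samples taken at 1 and 2 h, acetonitrile-precipitated, and quantified by LC/MS/MS. Papp calculated from receiver slope, volume and monolayer area. Recovery also measured.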
# [24] = molecular target: DNA-directed RNA polymerase, mitochondrial (Homo sapiens) (UniProt O00411); experiment: Inhibition of mitochondrial RNA polymerase (unknown origin) assessed as inhibition of single nucleotide incorporation; conditions: concentration not given here
# Chain of DNA-directed RNA polymerase, mitochondrial (Homo sapiens) (O00411 whole entry): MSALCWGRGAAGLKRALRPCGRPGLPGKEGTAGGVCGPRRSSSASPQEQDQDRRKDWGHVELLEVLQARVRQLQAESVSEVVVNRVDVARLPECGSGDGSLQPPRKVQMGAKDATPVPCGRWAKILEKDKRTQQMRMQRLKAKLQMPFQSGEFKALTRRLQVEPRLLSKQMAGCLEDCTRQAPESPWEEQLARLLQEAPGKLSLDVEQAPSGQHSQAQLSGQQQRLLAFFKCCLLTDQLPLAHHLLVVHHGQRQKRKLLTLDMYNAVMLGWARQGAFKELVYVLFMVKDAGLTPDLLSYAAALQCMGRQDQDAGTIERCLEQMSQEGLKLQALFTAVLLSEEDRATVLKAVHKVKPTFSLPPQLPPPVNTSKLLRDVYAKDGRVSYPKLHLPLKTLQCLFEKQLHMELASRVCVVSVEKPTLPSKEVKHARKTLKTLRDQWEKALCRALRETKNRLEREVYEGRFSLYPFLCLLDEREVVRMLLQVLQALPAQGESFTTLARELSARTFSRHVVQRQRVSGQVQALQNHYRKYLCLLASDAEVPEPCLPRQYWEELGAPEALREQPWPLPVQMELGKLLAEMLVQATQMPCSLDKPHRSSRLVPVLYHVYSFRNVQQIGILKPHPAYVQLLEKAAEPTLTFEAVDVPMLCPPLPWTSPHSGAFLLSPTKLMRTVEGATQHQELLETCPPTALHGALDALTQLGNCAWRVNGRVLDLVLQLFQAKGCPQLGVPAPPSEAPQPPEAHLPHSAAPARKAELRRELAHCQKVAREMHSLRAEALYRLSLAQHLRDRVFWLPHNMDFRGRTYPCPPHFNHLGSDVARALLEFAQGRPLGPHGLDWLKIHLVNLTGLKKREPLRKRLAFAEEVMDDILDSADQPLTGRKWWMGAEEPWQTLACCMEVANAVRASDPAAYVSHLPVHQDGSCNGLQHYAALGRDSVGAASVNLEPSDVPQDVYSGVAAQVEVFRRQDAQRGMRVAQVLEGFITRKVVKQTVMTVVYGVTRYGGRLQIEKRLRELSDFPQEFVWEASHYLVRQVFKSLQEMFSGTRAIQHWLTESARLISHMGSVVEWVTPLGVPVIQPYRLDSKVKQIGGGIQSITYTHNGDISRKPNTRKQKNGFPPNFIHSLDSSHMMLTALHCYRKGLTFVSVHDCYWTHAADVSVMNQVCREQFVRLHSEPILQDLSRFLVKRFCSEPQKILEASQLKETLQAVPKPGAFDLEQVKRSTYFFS
# Outline: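 Reactions started with 500 μM (final) natural NTP or NTP analog. Time-point aliquots were quenched in EDTA/formamide, heated to 65 °C, resolved on 20% polyacrylamide/8 M urea gels, and product formation quantified by phosphorimaging.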
# [25] = Inhibition of HCV genotype 1b recombinant NS5B RNA dependent RNA polymerase using sshRNA as substrate incubated for 5 mins prior to compound addition measured after 90 mins in presence of [33P]GTP
# [26] = Toxicity in po dosed Sprague-Dawley rat assessed as necrosis in organs administered qd for 7 days; type: organism-based; conditions: in vivo
# Rattus norvegicus = experiment: Toxicity in Sprague-Dawley rat assessed as death at 20 to 40 mg/kg, po qd for 7 days; type: organism-based; parameters: dose 20-40 mg/kg, route oral; conditions: in vivo, 168 h
# Hepatocyte = experiment: Prodrug coversion in human hepatocytes assessed as triphosphate formation assesed per million cells at 10 uM incubated for 1 hr followed by compound washout by liquid chromatography coupled with mass spectrometry; type: ADME, cell-based; parameters: dose 10 uM
# Outline: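 Confluent primary human hepatocytes (0.88 × 10⁶ cells/well, Williams E medium) were exposed to 10 μM compound for 1 h, then to drug-free medium for 23 h. Cells were collected during and after exposure and extracted. Triphosphate was quantified by LC/MS/MS and expressed per million cells.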
Structure (SMILES),Stability [1],Fa [2] [%],Cmax (Syrian golden hamster [6]) [nM],Cmax (Syrian golden hamster [7]) [nM],"hepatic extraction ratio at 1.5 h, 2 µM [8]",half-life at 2 µM [9] [h],Papp B→A at 10 µM [10] [×10⁻⁶ cm/s],Papp A→B at 10 µM [11] [×10⁻⁶ cm/s],solubility [12] [µg/mL],logD [13],CC50 at 72 h [14] [nM],EC50 (Hepatitis C virus [15]) [nM],inhibition [24] [%],also measured
CC(C)OC(=O)[C@H](C)NP(=O)(OC[C@H]1O[C@@](C#N)(c2ccc3c(N)ncnn23)[C@](C)(O)[C@@H]1O)Oc1ccccc1 (stereo partly drawn),Stable,10,530,5650,0.9,> 10.2,8.92,0.16,306,1.8,> 89000,1050,,AUC(0-inf) [3]: 0.16 µM·h; AUC(0-inf) [4]: 0.99 µM·h; bioavailability [5]: 1.9%; Drug metabolism (Huh-7): 20 µM
CC(C)OC(=O)[C@H](C)N[P@](=O)(OC[C@H]1O[C@@](C#N)(c2ccc3c(N)ncnn23)[C@](C)(O)[C@@H]1OC(=O)C(C)C)Oc1ccccc1 [GS-6620],Stable,,,,,,,,,,,,,EC50 (Hepatitis C virus [16]): 68 nM; Activity (Hepatitis C virus [17]): 1.14 log10IU/ml; Activity (Hepatitis C virus [18]): 1.63 log10IU/ml; Activity (Hepatitis C virus [19]): 1.73 log10IU/ml; MTD (Homo sapiens): 900 mg
CC(C)OC(=O)[C@H](C)NP(=O)(OC[C@H]1O[C@@](C#N)(c2ccc3c(N)ncnn23)[C@](C)(O)[C@@H]1OC(=O)C(C)C)Oc1ccccc1 (stereo partly drawn),Stable,88,3670,4500,,,,,,2.9,47000,610,,Ratio EC50 (Hepatitis C virus [20]): >95; NOAEL at 168 h [21]: > 75 mg/kg/day; NOAEL at 168 h [22]: > 300 mg/kg/day; efflux ratio at 100 µM [23]: < 2
C[C@@]1(c2ccc3c(N)ncnn23)O[C@H](CO)[C@@H](O)[C@@]1(C)O,,,,,,,,,,,,> 89000,0.08,IC50 [25]: 55000 nM
C[C@@]1(O)[C@H](O)[C@@H](CO)O[C@@]1(C#N)c1ccc2c(N)ncnn12,,,,,,,,,,,,> 89000,0.03,Drug metabolism (Huh-7): < 0.5 µM
C[C@@]1(O)[C@H](O)[C@@H](CO)O[C@H]1c1ccc2c(N)ncnn12,,,,,,,,,,,,,21,NOAEL at 168 h [26]: < 5 mg/kg/day; Activity (Rattus norvegicus): Toxic
CC[C@H](C)OC(=O)[C@H](C)NP(=O)(OC[C@H]1O[C@@](C#N)(c2ccc3c(N)ncnn23)[C@](C)(O)[C@@H]1O)Oc1ccccc1 (stereo partly drawn),Stable,16,1270,,0.93,9.87,17.9,1.47,200,2.1,> 89000,230,,AUC(0-inf) [3]: 0.12 µM·h; AUC(0-inf) [4]: 0.8 µM·h; Drug metabolism (Hepatocyte): Active
C[C@H](NP(=O)(OC[C@H]1O[C@@](C#N)(c2ccc3c(N)ncnn23)[C@](C)(O)[C@@H]1O)Oc1ccccc1)C(=O)OC1CCCC1 (stereo partly drawn),,,840,2800,0.95,0.5,5.86,0.37,10,2.2,> 89000,450,,bioavailability [5]: 6%; Drug metabolism (Hepatocyte): Active

# From ChEMBL document CHEMBL3120104, “Discovery of the first C-nucleoside HCV polymerase inhibitor (GS-6620) with demonstrated antiviral response in HCV infected patients” (J Med Chem, 2014)
